The source of these data is ChEMBL document CHEMBL4196195, “( R)- N-(1-Methyl-2-hydroxyethyl)-13-( S)-methyl-arachidonamide (AMG315): A Novel Chiral Potent Endocannabinoid Ligand with Stability to Metabolizing Enzymes” (J Med Chem, 2018).

Series [1] relates to Mus musculus. Nature of the series: Antiallodynic activity in CD1 mouse model of CFA-induced inflammatory pain assessed as increase in CFA-reduced mechanical paw withdrawal threshold at 5 mg/kg, ip measured at 10 mins post injection. It counts as functional, organism-based. Summed up:
(§1)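 Adult male mice (39 ± 10 g), wild-type CD1 or CB1 KO on CD1 background, single housed. CFA:saline 1:1 (20 μL) injected intraplantar into right hind paw; 48 h allowed before dosing. Drug given ip in 5 mL/kg, vehicle group included. Electronic von Frey (90 g probe) after ≥30 min habituation, read in duplicate per paw, at baseline, 48 h post-CFA and 10, 30, 60, 120 min post-dose. Two-way mixed ANOVA with Bonferroni post hoc tests.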

Series [2] concerns Mus musculus. Kind of series: Effect on mechanical paw withdrawal threshold of contralateral paw in CB1 receptor knockout CD1 mouse model of CFA-induced inflammatory pain at 5 mg/kg, ip measured at 10 to 120 mins post injection. The note with it: in vivo. The class given is ADME, organism-based. Summed up: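 Wild-type CD1 or CB1 KO (CD1 background) adult male mice. Unilateral intraplantar CFA:saline 1:1 (20 μL) into right hind paw, 48 h before ip dosing (5 mL/kg); vehicle controls. Threshold of the uninjected contralateral paw measured by electronic von Frey (90 g probe), duplicate readings averaged, at 10, 30, 60, 120 min post-dose. Two-way mixed ANOVA.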

The target in series [3] is T1, ABHD6 (monoacylglycerol lipase ABHD6) (Homo sapiens, UniProt Q9BV23).
T1 sequence (Q9BV23 whole entry): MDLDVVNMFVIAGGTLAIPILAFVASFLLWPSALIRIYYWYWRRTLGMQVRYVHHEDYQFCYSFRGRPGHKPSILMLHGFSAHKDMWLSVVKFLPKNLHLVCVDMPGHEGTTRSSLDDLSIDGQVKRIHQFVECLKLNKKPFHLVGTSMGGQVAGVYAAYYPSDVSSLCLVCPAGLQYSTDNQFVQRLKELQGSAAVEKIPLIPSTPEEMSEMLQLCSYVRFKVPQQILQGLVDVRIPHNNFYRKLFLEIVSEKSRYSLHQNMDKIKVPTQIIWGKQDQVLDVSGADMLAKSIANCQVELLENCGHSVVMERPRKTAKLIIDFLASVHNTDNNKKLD
Nature of the series: Stability assessed as human ABHD6-mediated compound hydrolysis by HPLC analysis. The class given is ADME. The settings on record: read-out: Stability. Summed up: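 Human MGL or ABHD6 expressed in E. coli BL21(DE3); cell lysate in 150 mM NaCl, 50 mM Tris, 1% Triton X-100, pH 8.0. Lysate (0.5 µg total protein) incubated at 37 °C with compound or 2-AG reference for 30 min. Samples at 0–30 min quenched in acetonitrile. Analysed by C18 reversed-phase HPLC with UV at 204 nm against external standards.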

Series [4] has as its target Cannabinoid receptor 1 (Rattus norvegicus, UniProt P20272). Kind of series: Agonist activity at rat CB1 receptor expressed in HEK293 cells assessed as inhibition of forskolin-induced cAMP accumulation incubated for 30 mins. The class given is functional, cell-based. The note with it: read-out: EC50. Summed up: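 HEK293 cells stably expressing rCB1, harvested with nonenzymatic dissociation reagent, washed in HBSS, 1000–1500 cells/well. Test compound at various concentrations with forskolin (2 μM final) in stimulation buffer, 30 min at room temperature. cAMP read by TR-FRET (Eu-cAMP tracer plus ULight anti-cAMP, 60 min room temperature). Forskolin-stimulated cAMP set to 100%. EC50 from nonlinear regression; two independent experiments in triplicate.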
In general terms: Cyclic AMP is a second messenger, typically raised through Gs and lowered through Gi signalling.

The target in series [5] is Cannabinoid receptor 1 (Rattus norvegicus) (UniProt P20272). Kind of series: Agonist activity at rat CB1 receptor expressed in HEK293 cells assessed as inhibition of forskolin-induced cAMP accumulation incubated for 30 mins relative to 500 nM CP-55,940. It counts as functional, cell-based.
Chain of Cannabinoid receptor 1 (Rattus norvegicus) (P20272 whole entry): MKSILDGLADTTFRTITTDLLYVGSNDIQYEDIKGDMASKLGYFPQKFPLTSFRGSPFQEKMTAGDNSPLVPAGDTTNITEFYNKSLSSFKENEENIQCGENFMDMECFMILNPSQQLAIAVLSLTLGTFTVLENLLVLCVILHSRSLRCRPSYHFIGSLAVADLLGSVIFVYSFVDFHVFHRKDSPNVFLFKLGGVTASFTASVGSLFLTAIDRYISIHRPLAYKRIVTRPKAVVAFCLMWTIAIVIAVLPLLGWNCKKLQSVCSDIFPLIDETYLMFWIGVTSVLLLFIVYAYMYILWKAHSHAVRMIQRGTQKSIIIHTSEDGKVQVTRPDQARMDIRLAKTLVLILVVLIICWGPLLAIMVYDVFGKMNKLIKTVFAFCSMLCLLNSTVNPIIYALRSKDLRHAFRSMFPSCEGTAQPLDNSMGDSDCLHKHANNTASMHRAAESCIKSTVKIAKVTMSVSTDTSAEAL
For series [6], the target named is T2, Prostaglandin G/H synthase 2 (Mus musculus, UniProt Q05769).
T2 sequence (Q05769 whole entry): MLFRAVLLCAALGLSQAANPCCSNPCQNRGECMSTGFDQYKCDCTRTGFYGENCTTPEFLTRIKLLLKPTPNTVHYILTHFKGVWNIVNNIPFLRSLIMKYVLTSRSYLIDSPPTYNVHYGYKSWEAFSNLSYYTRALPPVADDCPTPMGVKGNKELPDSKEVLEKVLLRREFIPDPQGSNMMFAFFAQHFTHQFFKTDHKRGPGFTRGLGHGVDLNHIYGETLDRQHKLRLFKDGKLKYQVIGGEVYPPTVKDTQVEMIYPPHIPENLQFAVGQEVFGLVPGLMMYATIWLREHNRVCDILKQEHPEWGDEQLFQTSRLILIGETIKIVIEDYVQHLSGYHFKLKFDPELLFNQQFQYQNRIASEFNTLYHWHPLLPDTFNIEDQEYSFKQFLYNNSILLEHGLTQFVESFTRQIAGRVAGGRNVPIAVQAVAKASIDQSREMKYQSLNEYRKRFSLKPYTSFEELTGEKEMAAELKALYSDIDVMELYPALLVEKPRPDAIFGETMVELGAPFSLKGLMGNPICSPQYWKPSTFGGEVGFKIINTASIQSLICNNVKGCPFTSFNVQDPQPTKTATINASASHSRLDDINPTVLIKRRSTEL
Kind of series: Stability assessed as mouse COX2-mediated compound oxidation by measuring oxygen consumption by polarographic assay. The class given is ADME.

The test system of series [7] is Mus musculus. Kind of series: Antiallodynic activity in CD1 mouse model of CFA-induced inflammatory pain assessed as increase in CFA-reduced mechanical paw withdrawal threshold at 5 mg/kg, ip measured at 60 mins post injection. The class given is functional, organism-based. In a few lines: as §1
Series [8] deals with Mus musculus. Nature of the series: Antiallodynic activity in CB1 receptor knockout CD1 mouse model of CFA-induced inflammatory pain assessed as increase in CFA-reduced mechanical paw withdrawal threshold at 5 mg/kg, ip measured at 10 to 120 mins post injection. It counts as functional, organism-based. Summed up: as §1
Series [9] deals with Cannabinoid receptor 2 (Mus musculus, UniProt P47936). Kind of series: Displacement of [3H]CP-55,940 from mouse CB2 receptor expressed in HEK293 cell membranes in absence of FAAH inhibitor PMSF by radioligand binding assay. In a few lines:
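Membranes from HEK293 cells expressing human or mouse CB2 (preparations lacking FAAH activity), competing against [3H]CP-55,940. IC50 by nonlinear regression, converted to Ki. Three independent experiments run in triplicate; Ki is the mean of the three.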

Calls of active or inactive are those of the source.

Chain of Cannabinoid receptor 1 (P20272 whole entry): as the sequence (P20272 whole entry) above
Chain of Cannabinoid receptor 2 (P47936 whole entry): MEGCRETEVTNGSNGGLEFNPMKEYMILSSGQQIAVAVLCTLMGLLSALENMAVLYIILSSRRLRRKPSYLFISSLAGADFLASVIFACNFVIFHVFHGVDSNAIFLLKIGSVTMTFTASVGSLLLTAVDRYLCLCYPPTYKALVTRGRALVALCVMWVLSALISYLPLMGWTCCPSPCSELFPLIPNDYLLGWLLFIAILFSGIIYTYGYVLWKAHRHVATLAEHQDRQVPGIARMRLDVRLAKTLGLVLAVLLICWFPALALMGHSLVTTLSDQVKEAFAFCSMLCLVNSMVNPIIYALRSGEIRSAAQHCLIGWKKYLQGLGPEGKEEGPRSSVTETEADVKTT

For `CCCCC/C=C\[C@H](C)/C=C\C/C=C\C/C=C\CCCC(=O)N[C@H](C)CO`, the outcome in series [1] and in series [7] was Active. Also, in series [2], the Activity entry is on record as “Non-Toxic”. Moreover, the half-life in series [3] came to 30 min. In addition, in series [4], the EC50 is 0.6 nM. Moreover, the Emax in series [5] stood at 76%. Moreover, the Stability entry in series [6] is given as “Stable”. In addition, the outcome in [8] was inactive. The Ki in [9] is 653 nM.

A word on the EC50: it is the concentration that produces a half-maximal response. Usually Emax stands for the greatest response seen or fitted, relative to the assay's reference. Broadly, the Ki is a measure of affinity in units of concentration, obtained from inhibition or displacement. High values mean a looser hold on the target, low ones a stronger hold on the target.
